# Compound activity from PubChem BioAssay.
# This is a sample that favours compounds with a hit; in the whole collection about 2.7% have one here.
# Wee1 degr inh = Wee1 degradation inhibitors, primary screen, cell-based, HeLa, Wee1K328M-luciferase, luminescence | AID 1321, 2008 | reporter increase, % at 5 µM | 220,000 compounds, 1.2% hits | HeLa Luc-Wee1K328M stability; 100% = proteasome inhibitor MG132 effect | Wee1-like protein kinase (Homo sapiens), P30291;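 active means activation above the mean of all tested compounds plus 3 SD, set per screening run, cut at about 8.8% in these data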;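 further: cells exposed to compound for 20 h before luminescence read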
# TNF death inh = inhibitors of TNF-alpha triggered necroptosis, primary screen, cell-based, Jurkat FADD-/-, single concentration. Jurkat FADD-/- TNF necroptosis rescue, ATP luminescence, 24 h; 0 = TNF only, 100 = no-TNF cells. activation (protection from cell death), % at 10 µM. 220,000 compounds, 0.068% hits. AID 463075, 2010;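 active means activation, meaning protection from cell death, of at least 50% relative to plate controls; inactive means activation below 50%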;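 further: necroptosis triggered by 40 ng/mL TNF-alpha added together with compound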
# RBBP9 inh = human RBBP9 inhibitors, primary screen, biochemical, fluorescence polarization, FP-Rh probe, HTS; inhibition, % at 7.94 µM; recombinant RBBP9; Serine hydrolase RBBP9 (Homo sapiens), O75884; 220,000 compounds, 0.2% hits; AID 1515, 2009;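 active means inhibition above the campaign mean of all tested compounds plus 3 SD, cut at about 14% in these data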
#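 System: RBBP9 protein | Quantity: 2.5 µM RBBP9 dispensing solution, before mixing | Reagent: FP-Rh probe, 375 nM dispensing solution | Timing: Enzyme-compound preincubation 30 min, then probe labeling 45 min, 25 °C | Measured by: Fluorescence polarization | Read-out: % inhibition | Replication: One well per compound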
# p97 ATPase inh = inhibitors of human p97 ATPase, primary screen, biochemical. Transitional endoplasmic reticulum ATPase (Homo sapiens), P55072. recombinant p97 ATPase, Kinase-Glo ATP luminescence, 3 h. inhibition, % at 8 µM. 220,000 compounds, 0.42% hits. AID 1481, 2009; in the data active means inhibition above about 15%
# L929 necroptosis = inhibitors of zVAD-triggered necroptosis, primary screen, L929 cells; L929 zVAD necroptosis rescue, ATP luminescence, 24 h; with zVAD 60 µM; 220,000 compounds, 0.38% hits; viability rescue, % at 10 µM;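 active means activation, scaled between plate controls, above about 75%, limit read from the data; inactive means activation under that limit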
# PfM18AAP inh = PfM18AAP inhibitors, malaria aminopeptidase, primary screen, biochemical, QFRET, recombinant enzyme | inhibition, % at 7.35 µM | H-Glu-NHMec fluorogenic cleavage | 290,000 compounds, 1.2% hits | AID 1822, 2009;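 active means inhibition above the campaign mean inhibition over all tested compounds plus 3 SD, cut at about 28% in these data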
# A number is an active result; i = inactive; nt = not tested or not shown.
SMILES,Wee1 degr inh,TNF death inh,RBBP9 inh,p97 ATPase inh,L929 necroptosis,PfM18AAP inh
CN1/C(=C\C=C\C2=[N+](C)c3ccc4ccccc4c3C2(C)C)C(C)(C)c2ccccc21,i,i,132,i,i,i
Fc1ccc(CNCCc2ccccc2)cc1,i,i,i,i,i,i
CCOC(=O)c1c(C)n(CCOC)c2ccc(O)cc12,9.0,i,i,i,i,i
C[C@H](NC(=O)N1C[C@H]2C[C@@H](C1)c1cccc(=O)n1C2)C(=O)Nc1cccc(F)c1,nt,nt,nt,nt,nt,i
C=CCn1c(O)c(C(C)=NC2CCN(Cc3ccccc3)CC2)c(=O)[nH]c1=O,11,i,i,i,i,i
CC1CCCCN1Cc1ccc(Cl)nc1 (stereo unspecified),i,i,i,i,i,i
O=C1NC(=O)C(=Cc2ccc3c(c2)OCO3)C(=O)N1,9.1,i,i,i,i,i
O=c1c2ccccc2nc(CNCc2ccco2)n1-c1ccc(F)cc1,i,i,i,i,i,i
CC[C@@H](C(N)=O)N1CCCC1=O,i,nt,i,i,nt,i
O=C1NC(=O)N(Cc2ccccc2)C(=O)/C1=C\C=C\c1ccco1,i,i,i,i,i,30
C1=C(CCNCc2ccccc2)CCCC1,9.3,i,i,i,i,i
CN=C(SCc1ccccc1)c1c(O)n(C)c(=O)n(C)c1=O,9.3,i,i,i,i,i
CCCC(=O)OCC[N+](C)(C)C,9.4,i,i,i,i,i
CC(C)CCN1CCN(Cc2c(F)cccc2Cl)CC1CCO (stereo unspecified),i,i,i,i,i,i
Nc1ccc(Br)cc1C(=O)c1ccccc1,i,i,i,i,i,i
Cc1ccc(N)c(C(=O)c2ccc(Br)cc2)c1,9.9,i,i,i,i,i
O=c1[nH]c(=O)n(Cc2ccc(F)cc2)c(O)c1C=NCC1CCCO1 (stereo unspecified),8.9,i,i,i,i,i
NC1CCCCC1N=Cc1c(O)n(Cc2ccc(F)cc2)c(=O)[nH]c1=O (stereo unspecified),i,i,i,i,i,i
O=C1NC(=O)C(CCc2ccccn2)(Cc2ccc3c(c2)OCO3)C(=O)N1CCc1ccccc1 (stereo unspecified),i,i,i,i,i,i
Clc1ccccc1CNC1CN2CCC1CC2 (stereo unspecified),11,i,i,i,i,i
FC(F)(F)c1ccc(NC2=NCCCS2)cc1,nt,nt,nt,nt,nt,i
Oc1ccc(C[C@H]2NCCc3cc(O)c(O)cc32)cc1O,nt,nt,nt,nt,nt,82
COC(=O)C1C=C2c3cccc4[nH]cc(c34)CC2N(C)C1 (stereo unspecified),i,i,21,i,i,i
CCOC(=O)c1c(C)n(CCN2CCN(C)CC2)c2ccc(OC)cc12,i,i,i,i,i,i
CSc1ccc(CNC2CN3CCC2CC3)cc1 (stereo unspecified),i,i,i,i,i,i
SMILES,Wee1 degr inh,TNF death inh,RBBP9 inh,p97 ATPase inh,L929 necroptosis,PfM18AAP inh
CN1/C(=C\C=Nc2ccccc2)C(C)(C)c2ccccc21,i,i,i,i,i,i
CC(C)C(C)(NC(=O)c1cccn(Cc2ccc3c(c2)OC(F)(F)O3)c1=O)C(N)=O (stereo unspecified),i,i,i,i,i,i
O=C1NC(=O)C(CCc2ccncc2)(Cc2ccc(OCc3ccccc3)cc2)C(=O)N1,8.8,i,i,i,i,i
O=C(Cn1cc(C=C2C(=O)NC(=O)NC2=O)c2ccccc21)NCC1CCCO1 (stereo unspecified),nt,nt,nt,nt,nt,32
CCC(CO)NC(=O)C1C=C2c3cccc4[nH]cc(c34)CC2N(C)C1 (stereo unspecified),i,i,i,i,i,i
CN(C)c1ccc(/C=C/[N+](=O)[O-])cc1,i,i,i,i,i,31
NC1=Nc2ccccc2Oc2ccccc21,10,i,i,i,i,i
